# Article PMC2115016 (The Journal of Cell Biology, 1988)
# Tests used:
# [1] = test system: chick embryo dorsal root ganglia (DRG); format: cell-based; settings: for Inhibition of neurite outgrowth on fibronectin by CS peptide: Table IV, 1 mg/ml peptide, BSA background subtracted
# [2] = test system: B16-F10 murine melanoma cells; settings: melanoma cell system; cited from earlier work
# [3] = test system: chick embryo fibroblasts; test: Adhesion and spreading of chick embryo fibroblasts on coated substrates; format: cell-based; settings: control experiment
# [4] = test system: chick embryo dorsal root ganglia (DRG); test: Neurite outgrowth of explanted ganglia on substrate-adsorbed ligands; format: cell-based
# Outline: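 Ligands in Dulbecco's PBS were adsorbed to wells (60 min, RT), then blocked with 10 mg/ml heat-denatured BSA (30 min, RT). For co-coating, the fragment went on first, then the CS-IgG conjugate, 60 min each. Lumbosacral DRG from 10-12-d chick embryos were cultured overnight at 37°C in Ham's F12 with 2 mM glutamine, antibiotics and 20 ng/ml 7S-NGF. After glutaraldehyde fixation, radius was read at four 90° positions with a calibrated eyepiece, 6-10 ganglia per point.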
substance,measurement,setting,value
DELPQLVTLPHPNLHGPEILDVPST [CS1],Inhibition of neurite outgrowth on fibronectin by CS peptide,[1]; 20 μg/ml fibronectin,32%
same,Inhibition of fibronectin-mediated neurite extension,[1]; five independent experiments,25-30%
same,"Activity relative to fibronectin on a molar basis, fold less active",[2],2.5 fold
FRRTTPPTTATPIRHRPRPYPPNVGEE [CS4],Further inhibition when coincubated with mAb 333 (300 μg/ml),"[1]; Fig. 6, 20 μg/ml fibronectin, CS4 1 mg/ml, compared with mAb 333 alone",no further inhibitory activity
Fibronectin,Adhesion / spreading of chick embryo fibroblasts on substrate,[3],adhere equally well
same,Relative activity,"[4]; Table I, relative to activity of fibronectin after subtraction of the background due to IgG",100%
LPGTSGQQPSVGQQMIFEEHGFRR [CS3],Inhibition of neurite outgrowth on fibronectin by CS peptide,[1]; 20 μg/ml fibronectin,11%
Nerve growth factor [reference compound],Effect on fibronectin-mediated neurite extension,"[4]; control experiment, medium supplement 20 ng/ml",no detectable effect
